This note sets out measurements from ChEMBL document CHEMBL2203116, “Synthesis and evaluation of novel carbon-11 labeled oxopurine analogues for positron emission tomography imaging of translocator protein (18 kDa) in peripheral organs” (J Med Chem, 2011).

One may read the Ki as the equilibrium dissociation constant of an inhibitor or competing ligand from its target. Low values mean a stronger hold on the target, high ones a looser hold on the target. By logD is commonly meant the decadic logarithm of the distribution of all forms, ionised or not, between an organic phase and buffer at a given pH. Read a low logD as lower lipophilicity.

The test system of data set [1] is Lung. In words: Drug uptake in Sprague-Dawley rat lung at 0.13 nmol, iv after 2 mins by PET scanning. Format: ADME, organism-based. The conditions noted are these: in vivo. A digest of the protocol:
(§1)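 Male Sprague-Dawley rats (6–8 weeks old), isoflurane-anesthetized, prone. ROIs on lung, heart, kidney, liver, small intestine and cardiac blood pool. Uptake decay-corrected to injection time and expressed as SUV (body-weight normalized). n = 4, mean ± SD.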

In data set [2] the test system is Heart. In words: Drug uptake in Sprague-Dawley rat heart at 0.13 nmol, iv pretreated with unlabeled (R)-PK11195 by PET scanning. Format: ADME, organism-based. The conditions noted are these: in vivo. The essentials:
(§2)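 Isoflurane-anesthetized Sprague-Dawley rats underwent 30-min PET after iv [11C]radioligand, with unlabeled blocker given iv 1 min before tracer. Blockers were (R)-PK11195 at 3.0 mg/kg or AC-5216 at 1.0 mg/kg in 300 μL saline with 10% ethanol and 5% polysorbate 80. Regional uptake was decay-corrected SUV (n = 4).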

The test system of data set [3] is Blood. In words: Drug uptake in Sprague-Dawley rat cardiac blood pool at 0.13 nmol, iv up to 30 mins by PET scanning. The class given is ADME, organism-based. The conditions noted are these: in vivo, 0.5 h. The essentials: (§3)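 Isoflurane-anesthetized male Sprague-Dawley rats lay prone and received an iv bolus of [11C]radioligand in 200 μL. 3D list-mode emission scans ran 30 min from injection. Regions of interest were drawn on the organs and cardiac blood pool. Uptake was decay-corrected to injection time and expressed as SUV (normalized to injected radioactivity and body weight). Values are mean of n = 4.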

For data set [4], the system named is Lung. In words: Drug uptake in Sprague-Dawley rat lung at 0.13 nmol, iv pretreated with unlabeled AC-5216 by PET scanning. Format: ADME, organism-based. The conditions noted are these: in vivo. A digest of the protocol:
as §1

Data set [5] concerns Liver. In words: Drug uptake in Sprague-Dawley rat liver at 0.13 nmol, iv pretreated with unlabeled AC-5216 measured after 27.5 mins by PET scanning relative to control. Format: ADME, organism-based. The conditions noted are these: in vivo. A digest of the protocol: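 Male Sprague-Dawley rats, 6-8 weeks, isoflurane-anesthetized. A blocking TSPO ligand (1.0 mg/kg, in 300 μL saline with 10% ethanol and 5% polysorbate 80) was injected 1 min before iv radioligand (16-18 MBq/200 μL). Liver ROI as decay-corrected SUV (injected activity, body weight), 27.5-min value versus controls; n = 4.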

In data set [6] the test system is Kidney. In words: Drug uptake in Sprague-Dawley rat kidney at 0.13 nmol, iv up to 30 mins by PET scanning. The class given is ADME, organism-based. The conditions noted are these: in vivo, 0.5 h. The essentials: as §1
For data set [7], the system named is Lung. The experiment in a line: Drug uptake in Sprague-Dawley rat lung at 0.13 nmol, iv after 27.5 mins by PET scanning. The conditions noted are these: in vivo. The class given is ADME, organism-based. A digest of the protocol:
as §1

In data set [8] the test system is Intestine. The experiment in a line: Drug uptake in Sprague-Dawley rat small intestine at 0.13 nmol, iv up to 30 mins by PET scanning. Format: ADME, organism-based. The conditions noted are these: in vivo, 0.5 h. The essentials: as §1
In data set [9] the test system is Liver. The experiment in a line: Drug uptake in Sprague-Dawley rat liver at 0.13 nmol, iv after 27.5 mins by PET scanning. The class given is ADME, organism-based. The conditions noted are these: in vivo. A digest of the protocol: as §1
For data set [10], the system named is Liver. In words: Drug uptake in Sprague-Dawley rat liver at 0.13 nmol, iv up to 30 mins by PET scanning. Format: ADME, organism-based. The conditions noted are these: in vivo, 0.5 h. The essentials:
as §1

For data set [11], the system named is Blood. In words: Drug uptake in Sprague-Dawley rat cardiac blood pool at 0.13 nmol, iv after 2 mins by PET scanning. The class given is ADME, organism-based. The conditions noted are these: in vivo. A digest of the protocol: as §3
In data set [12] the test system is Kidney. The experiment in a line: Drug uptake in Sprague-Dawley rat kidney at 0.13 nmol, iv after 2 mins by PET scanning. The class given is ADME, organism-based. The conditions noted are these: in vivo. A digest of the protocol:
as §3

In data set [13] the test system is Liver. The experiment in a line: Drug uptake in Sprague-Dawley rat liver at 0.13 nmol, iv after 2 mins by PET scanning. Format: ADME, organism-based. The conditions noted are these: in vivo. A digest of the protocol: as §1
For data set [14], the system named is Heart. In words: Drug uptake in Sprague-Dawley rat heart at 0.13 nmol, iv after 27.5 mins by PET scanning. The conditions noted are these: in vivo. The class given is ADME, organism-based. A digest of the protocol:
as §3

For data set [15], the system named is Heart. In words: Drug uptake in Sprague-Dawley rat heart at 0.13 nmol, iv pretreated with unlabeled AC-5216 by PET scanning. The class given is ADME, organism-based. The conditions noted are these: in vivo. The essentials:
as §2

For data set [16], the system named is Blood. In words: Drug uptake in Sprague-Dawley rat cardiac blood pool at 0.13 nmol, iv after 27.5 mins by PET scanning. Format: ADME, organism-based. The conditions noted are these: in vivo. The essentials:
as §3

Data set [17] deals with Lung. In words: Drug uptake in Sprague-Dawley rat lung at 0.13 nmol, iv pretreated with unlabeled (R)-PK11195 by PET scanning. Format: ADME, organism-based. The conditions noted are these: in vivo. The essentials:
as §1

In data set [18] the test system is Kidney. In words: Drug uptake in Sprague-Dawley rat kidney at 0.13 nmol, iv pretreated with unlabeled (R)-PK11195 by PET scanning. The class given is ADME, organism-based. The conditions noted are these: in vivo. A digest of the protocol: as §2
Data set [19] has as its system Lung. The experiment in a line: Drug uptake in Sprague-Dawley rat lung at 0.13 nmol, iv up to 30 mins by PET scanning. Format: ADME, organism-based. The conditions noted are these: in vivo, 0.5 h. A digest of the protocol: as §1
For data set [20], the system named is Heart. In words: Drug uptake in Sprague-Dawley rat heart at 0.13 nmol, iv after 2 mins by PET scanning. The conditions noted are these: in vivo. The class given is ADME, organism-based. A digest of the protocol:
as §3

Data set [21] has as its system Liver. In words: Drug uptake in Sprague-Dawley rat liver at 0.13 nmol, iv pretreated with unlabeled (R)-PK11195 measured after 27.5 mins by PET scanning relative to control. Format: ADME, organism-based. The conditions noted are these: in vivo. A digest of the protocol:
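Male Sprague-Dawley rats, 6-8 weeks old, under isoflurane, prone. An unlabeled TSPO blocking ligand (3.0 mg/kg) was injected 1 min before the iv radioligand (16-18 MBq/200 μL). A liver ROI was decay-corrected and expressed as SUV normalized to injected activity and body weight. The 27.5-min value was compared with unblocked controls; n = 4.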

Data set [22] relates to Heart. The experiment in a line: Drug uptake in Sprague-Dawley rat heart at 0.13 nmol, iv up to 30 mins by PET scanning. The class given is ADME, organism-based. The conditions noted are these: in vivo, 0.5 h. A digest of the protocol:
as §3

Data set [23] concerns Kidney. In words: Drug uptake in Sprague-Dawley rat kidney at 0.13 nmol, iv pretreated with unlabeled AC-5216 by PET scanning. Format: ADME, organism-based. The conditions noted are these: in vivo. The essentials:
as §1

Data set [24] deals with Kidney. The experiment in a line: Drug uptake in Sprague-Dawley rat kidney at 0.13 nmol, iv after 27.5 mins by PET scanning. The class given is ADME, organism-based. The conditions noted are these: in vivo. A digest of the protocol:
as §3

For data set [25], the target named is Translocator protein (Rattus norvegicus, UniProt P16257). The experiment in a line: Displacement of [11C]-PK-11195 from TPSO in Sprague-Dawley rat brain homogenate after 30 mins by gamma counting. The class given is tissue-based. (In a radioligand displacement assay an active substance lowers the binding of a labelled ligand.)
Data set [26] is described as follows: Lipophilicity, log D of the compound in octanol-phosphate buffer at pH 7.4 by shake flask method. The class given is physicochemical. A digest of the protocol:
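Radioligand (~200000 cpm) shaken with n-octanol (3.0 g) and 0.1 M sodium phosphate buffer pH 7.4 (3.0 g). Vortexed 3 min at room temperature, centrifuged 3500 rpm for 5 min. Phases weighed and counted; organic layer repartitioned until consistent. LogD = log of the cpm/g octanol to cpm/g buffer ratio. Triplicate.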

Sequence of Translocator protein (P16257 whole entry, looked up): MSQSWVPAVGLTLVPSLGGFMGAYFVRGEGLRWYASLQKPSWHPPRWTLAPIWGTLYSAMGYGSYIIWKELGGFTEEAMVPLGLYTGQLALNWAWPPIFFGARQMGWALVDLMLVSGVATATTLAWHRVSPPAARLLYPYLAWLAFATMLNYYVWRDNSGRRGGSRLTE

On to `CN(Cc1cccnc1)C(=O)Cn1c(=O)n([11CH3])c2cnc(-c3ccccc3)nc21`, for which the SUV in data set [1] was 3.4; in [7], 0.5; in data set [9] it was 0.5; in data set [11] it was 3; in data set [12] it was 3.3; in data set [13], 1.6. Further, the SUV in data set [14] is 0.9; in [16], 0.4; in data set [20] it was 4.6; in data set [24], 1. Besides, the Drug uptake result in data set [2] was “Not Active”; in data set [3], “Active”; in data set [4], “Not Active”; in data set [6], “Active”; in data set [8], “Active”; in data set [10], “Active”. Also, the Drug uptake entry was “Not Active” in data set [15]; “Not Active” in data set [17]; “Not Active” in data set [18]; “Active” in data set [19]; “Active” in data set [22]; “Not Active” in data set [23]. For the same compound, the “fold change (FC)” value in data set [5] and in [21] was 1.5 each time.

As to `CCN(Cc1ccccc1)C(=O)Cn1c(=O)n(C)c2cnc(-c3ccccc3)nc21`, the Ki in data set [25] was 0.6 nM. This compound displayed a logD in data set [26] of 3.48.

Turning to `CC[C@@H](C)N(C)C(=O)c1cc2ccccc2c(-c2ccccc2Cl)n1` [(R)PK-11195], in data set [26], the pH-dependent lipophilicity (logD) worked out at 3.74.
